pEC50, pKi: −log10 of the molar value.
How the values were obtained:
[1] = target: T1, Glucocorticoid receptor (Canis lupus familiaris) (UniProt A0A8C0QLS2); test: (§1) Agonist activity at dog glucocorticoid receptor in primary hepatocytes assessed as induction of tyrosine amino transferase activity measured after 20 hrs; type: cell-based
T1 sequence (whole entry): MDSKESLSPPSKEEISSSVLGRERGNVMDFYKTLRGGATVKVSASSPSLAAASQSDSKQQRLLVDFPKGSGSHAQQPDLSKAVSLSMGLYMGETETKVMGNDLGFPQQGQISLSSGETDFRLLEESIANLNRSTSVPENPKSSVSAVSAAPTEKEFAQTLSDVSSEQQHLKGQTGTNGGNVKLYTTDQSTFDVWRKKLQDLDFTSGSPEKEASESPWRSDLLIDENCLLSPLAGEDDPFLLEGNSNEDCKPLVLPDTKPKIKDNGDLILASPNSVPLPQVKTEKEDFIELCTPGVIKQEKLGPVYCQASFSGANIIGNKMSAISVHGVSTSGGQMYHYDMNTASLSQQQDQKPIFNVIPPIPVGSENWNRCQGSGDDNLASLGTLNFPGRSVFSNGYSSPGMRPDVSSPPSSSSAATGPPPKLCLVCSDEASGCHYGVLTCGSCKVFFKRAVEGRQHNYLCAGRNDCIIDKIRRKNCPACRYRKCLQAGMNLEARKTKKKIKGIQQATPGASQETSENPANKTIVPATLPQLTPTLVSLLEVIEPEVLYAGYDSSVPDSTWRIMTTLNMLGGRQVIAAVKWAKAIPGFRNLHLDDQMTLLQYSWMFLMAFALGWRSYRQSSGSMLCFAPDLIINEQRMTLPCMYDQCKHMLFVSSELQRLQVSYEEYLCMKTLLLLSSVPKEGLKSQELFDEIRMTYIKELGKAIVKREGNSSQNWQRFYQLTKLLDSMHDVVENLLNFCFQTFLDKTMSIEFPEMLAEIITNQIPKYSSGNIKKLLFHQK

[2] = target: T2, Glucocorticoid receptor (Canis lupus familiaris, UniProt A0A8C0QLS2); test: as §1; type: cell-based
T2 sequence (A0A8C0QLS2 whole entry): T1 sequence (whole entry)

[3] = target: Cytochrome P450 3A4 (Homo sapiens, UniProt P08684); test: Induction of CYP3A4 in human hepatocytes; type: ADME, cell-based
[4] = target: T3, Cytochrome P450 1A2 (Homo sapiens, UniProt P05177); test: Induction of CYP1A2 in human hepatocytes; type: ADME, cell-based
T3 sequence (P05177 whole entry): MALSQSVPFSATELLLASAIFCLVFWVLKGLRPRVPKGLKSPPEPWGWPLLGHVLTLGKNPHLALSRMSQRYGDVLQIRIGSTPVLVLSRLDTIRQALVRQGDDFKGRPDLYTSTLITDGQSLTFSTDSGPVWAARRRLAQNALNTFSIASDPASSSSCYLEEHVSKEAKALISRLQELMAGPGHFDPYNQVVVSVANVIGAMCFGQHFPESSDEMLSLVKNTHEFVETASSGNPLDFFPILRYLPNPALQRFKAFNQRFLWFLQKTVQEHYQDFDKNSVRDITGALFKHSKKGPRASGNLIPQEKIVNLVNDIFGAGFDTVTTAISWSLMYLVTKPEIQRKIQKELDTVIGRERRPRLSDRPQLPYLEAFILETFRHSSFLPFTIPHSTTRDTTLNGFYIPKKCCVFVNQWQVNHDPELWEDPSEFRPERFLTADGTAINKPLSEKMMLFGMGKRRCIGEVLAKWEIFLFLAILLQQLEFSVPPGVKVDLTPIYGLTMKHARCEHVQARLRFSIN

[5] = organism: Macaca mulatta; test: (§2) Antagonist activity at monkey glucocorticoid receptor in primary hepatocytes assessed as dexamethasone-induced tyrosine amino transferase activity preincubated for 30 mins followed by dexamethasone addition measured after 20 hrs; type: cell-based
[6] = as §2; type: cell-based, Macaca mulatta
[7] = target: T4, Glucocorticoid receptor (Homo sapiens, UniProt P04150); test: (§3) Antagonist activity at glucocorticoid receptor in human primary hepatocytes assessed as inhibition of dexamethasone-induced tyrosine amino transferase activity preincubated for 30 mins followed by dexamethasone addition measured after 20 hrs; type: cell-based
T4 sequence (P04150 whole entry): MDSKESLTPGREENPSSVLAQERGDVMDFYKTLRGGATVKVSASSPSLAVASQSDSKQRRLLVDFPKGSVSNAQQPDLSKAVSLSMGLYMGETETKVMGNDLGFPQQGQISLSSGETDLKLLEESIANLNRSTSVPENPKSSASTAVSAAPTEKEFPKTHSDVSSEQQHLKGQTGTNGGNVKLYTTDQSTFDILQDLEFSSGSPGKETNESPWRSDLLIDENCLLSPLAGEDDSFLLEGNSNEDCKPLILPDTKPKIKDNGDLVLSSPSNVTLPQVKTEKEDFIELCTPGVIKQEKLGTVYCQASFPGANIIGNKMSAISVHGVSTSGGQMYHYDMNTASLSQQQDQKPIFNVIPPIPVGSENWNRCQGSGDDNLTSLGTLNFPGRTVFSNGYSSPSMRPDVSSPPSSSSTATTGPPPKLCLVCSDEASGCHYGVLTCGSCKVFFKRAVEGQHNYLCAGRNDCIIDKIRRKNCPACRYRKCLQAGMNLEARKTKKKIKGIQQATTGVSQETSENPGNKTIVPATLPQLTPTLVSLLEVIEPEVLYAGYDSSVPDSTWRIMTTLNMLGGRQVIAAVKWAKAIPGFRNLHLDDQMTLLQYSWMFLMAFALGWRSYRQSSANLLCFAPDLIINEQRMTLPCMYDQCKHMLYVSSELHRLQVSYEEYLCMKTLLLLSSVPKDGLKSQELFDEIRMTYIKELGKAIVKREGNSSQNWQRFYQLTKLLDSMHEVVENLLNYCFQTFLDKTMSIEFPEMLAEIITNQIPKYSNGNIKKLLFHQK

[8] = target: T5, Glucocorticoid receptor (Homo sapiens) (UniProt P04150); test: as §3; type: cell-based
T5 sequence (whole entry): T4 sequence (P04150 whole entry)

[9] = AUC in Sprague-Dawley CD-1 rat plasma at 3 mg/kg, po administered as cassette dose via gavage measured up to 24 hrs by LC/MS analysis; type: ADME, organism-based; design: time < 24 hr, dose 3 mg/kg, route oral
In short: (§4)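 Three male Sprague Dawley CD-1 rats (220-250g) with jugular vein catheters; three test compounds plus a reference dosed together by oral gavage, 3mg/kg each, in DMSO:0.5% methylcellulose 10:90 (0.6mg/mL per compound), 5mL/kg. Plasma sampled pre-dose and at 0.25, 0.5, 1, 2, 4, 6, 8, 24 h; LC/MS.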

[10] = target: T1, Glucocorticoid receptor (Canis lupus familiaris); test: (§5) Antagonist activity at dog glucocorticoid receptor in primary hepatocytes assessed as dexamethasone-induced tyrosine amino transferase activity preincubated for 30 mins followed by dexamethasone addition measured after 20 hrs; type: cell-based
[11] = target: T2, Glucocorticoid receptor; test: as §5; type: cell-based
[12] = Protein binding in rat plasma; type: ADME, cell-free; conditions: read-out: PPB (converted)
[13] = Cmax in Sprague-Dawley CD-1 rat plasma at 3 mg/kg, po administered as cassette dose via gavage measured up to 24 hrs by LC/MS analysis; type: ADME, organism-based; design: dose 3 mg/kg, route oral; in short: as §4

Cytochrome P450 3A4, sequence (P08684 whole entry): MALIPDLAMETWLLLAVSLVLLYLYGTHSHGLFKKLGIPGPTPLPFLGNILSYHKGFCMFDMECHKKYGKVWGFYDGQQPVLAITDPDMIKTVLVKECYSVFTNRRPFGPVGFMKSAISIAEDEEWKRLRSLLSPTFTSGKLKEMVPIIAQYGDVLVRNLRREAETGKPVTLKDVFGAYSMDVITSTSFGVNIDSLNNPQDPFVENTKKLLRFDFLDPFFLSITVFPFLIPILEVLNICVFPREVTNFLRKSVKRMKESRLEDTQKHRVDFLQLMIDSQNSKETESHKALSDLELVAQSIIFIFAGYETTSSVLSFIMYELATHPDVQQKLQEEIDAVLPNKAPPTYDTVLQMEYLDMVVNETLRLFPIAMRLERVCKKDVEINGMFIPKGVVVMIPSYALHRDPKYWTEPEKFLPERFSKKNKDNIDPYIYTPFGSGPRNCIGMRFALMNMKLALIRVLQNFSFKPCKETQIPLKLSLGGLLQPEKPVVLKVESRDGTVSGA

For `Cn1cc(S(=O)(=O)N2CCC3=Cc4c(cnn4-c4ccc(F)cc4)C[C@]3(C(=O)c3cc(C(F)(F)F)ccn3)C2)cn1` [RELACORILANT], the Emax [1] was 80%, the pEC50 [2] was under 5.00 and the Activity [3] was “Not Active”. The Activity [4] was “Not Active”, the Imax [5] was 99% and the pKi [6] was 6.68. The pKi [7] was 7.09, the Imax [8] was 100% and the AUC at 24 h [9] was 1220 ng·h/mL. It also gave an Imax [10] of 31%, a pKi [11] of under 5.00 and a fraction unbound [12] of 0.003. The Cmax [13] was 262 ng/mL.

Reference: ChEMBL document CHEMBL4049426, “Identification of the Clinical Candidate (R)-(1-(4-Fluorophenyl)-6-((1-methyl-1H-pyrazol-4-yl)sulfonyl)-4,4a,5,6,7,8-hexahydro-1H-pyrazolo[3,4-g]isoquinolin-4a-yl)(4-(trifluoromethyl)pyridin-2-yl)methanone (CORT125134): A Selective Glucocorticoid Receptor (GR) Antagonist” (J Med Chem, 2017)
